Assays:
[1] = tested on: Heart; test: Biodistribution in overnight fasted Sprague-Dawley rat heart pellet fraction at 0.7 to 1.4 MBq, iv preincubated with POCA for 2 hrs before compound administration measured at 30 mins post treatment by Folch-type extraction method; format: ADME, organism-based; conditions: in vivo, 0.5 h
Outline: (§1)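 Female Sprague-Dawley rats, fasted overnight, under isoflurane (3.5% induction, 1.5% maintenance). [18F] tracer in 0.5–1.0% BSA/saline was given by tail vein. POCA group: 30 mg/kg i.p. 120 min before tracer. About 0.5 g tissue was homogenized and sonicated in chloroform/methanol (2:1) at 0 °C, then 40% urea and 5% H2SO4 were added and spun 10 min at 1,800 g. Aqueous, organic and pellet fractions were counted as % of total.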

[2] = tested on: Liver; test: Biodistribution in overnight fasted Sprague-Dawley rat liver pellet fraction at 0.7 to 1.4 MBq, iv at 30 mins by Folch-type extraction method; format: ADME, organism-based; conditions: in vivo, 0.5 h; outline: as §1
[3] = tested on: Heart; test: Biodistribution in overnight fasted Sprague-Dawley rat heart organic fraction at 0.7 to 1.4 MBq, iv preincubated with POCA for 2 hrs before compound administration measured at 30 mins post treatment by Folch-type extraction method; format: ADME, organism-based; conditions: in vivo, 0.5 h; outline: as §1
[4] = tested on: Muscle tissue; test: Biodistribution in overnight fasted Sprague-Dawley rat muscle aqueous fraction at 0.7 to 1.4 MBq, iv preincubated with POCA for 2 hrs before compound administration measured at 120 mins post treatment by Folch-type extraction method; format: ADME, organism-based; conditions: in vivo; outline: as §1
[5] = tested on: Kidney; test: Drug uptake in overnight fasted Sprague-Dawley rat kidney at 0.7 to 1.4 MBq, iv preincubated with POCA for 2 hrs before compound administration measured at 30 mins post treatment; format: ADME, organism-based; conditions: in vivo, 0.5 h
Outline: (§2)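 Female rats fasted overnight, under isoflurane (3.5% induction, 1.5% maintenance). 18F-labelled tracer formulated in 0.5–1.0% BSA/saline, injected via tail vein. Tissues harvested at 30 or 120 min, weighed, gamma-counted, decay-corrected. Uptake expressed as % dose kg/g, i.e. tissue CPM × body wt (kg) × 100 / (tissue wt (g) × dose CPM). POCA groups received 30 mg/kg i.p. 2 h before tracer. n = 5–6.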

[6] = tested on: Kidney; test: Drug uptake in overnight fasted Sprague-Dawley rat kidney at 0.7 to 1.4 MBq, iv at 120 mins; format: ADME, organism-based; conditions: in vivo, 2 h; outline: as §2
[7] = tested on: Muscle tissue; test: Biodistribution in overnight fasted Sprague-Dawley rat muscle organic fraction at 0.7 to 1.4 MBq, iv preincubated with POCA for 2 hrs before compound administration measured at 30 mins post treatment by Folch-type extraction method; format: ADME, organism-based; conditions: in vivo, 0.5 h; outline: as §1
[8] = tested on: Bone; test: Drug uptake in overnight fasted Sprague-Dawley rat bone at 0.7 to 1.4 MBq, iv at 120 mins; format: ADME, organism-based, Bone element; conditions: in vivo, 2 h
Outline: (§3)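 Overnight-fasted female Sprague-Dawley rats under isoflurane received the [18F] tracer in 0.5–1.0% BSA/saline by tail vein. POCA group: 30 mg/kg i.p. 2 h before tracer. Tissues were excised at 30 or 120 min, weighed and gamma-counted with decay correction. Uptake = % dose kg/g, i.e. CPM tissue × body wt (kg) × 100 / (tissue wt (g) × CPM dose). n = 5–6.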

[9] = tested on: Heart; test: Biodistribution in overnight fasted Sprague-Dawley rat heart aqueous fraction at 0.7 to 1.4 MBq, iv at 120 mins by Folch-type extraction method; format: ADME, organism-based; conditions: in vivo, 2 h; outline: as §1
[10] = tested on: Heart; test: Drug uptake in overnight fasted Sprague-Dawley rat heart at 0.7 to 1.4 MBq, iv preincubated with POCA for 2 hrs before compound administration measured at 120 mins post treatment; format: ADME, organism-based; conditions: in vivo; outline: as §2
[11] = tested on: Liver; test: Biodistribution in overnight fasted Sprague-Dawley rat liver organic fraction at 0.7 to 1.4 MBq, iv at 30 mins by Folch-type extraction method; format: ADME, organism-based; conditions: in vivo, 0.5 h; outline: as §1
[12] = tested on: Muscle tissue; test: Biodistribution in overnight fasted Sprague-Dawley rat muscle organic fraction at 0.7 to 1.4 MBq, iv preincubated with POCA for 2 hrs before compound administration measured at 120 mins post treatment by Folch-type extraction method; format: ADME, organism-based; conditions: in vivo; outline: as §1
[13] = tested on: Heart; test: Biodistribution in overnight fasted Sprague-Dawley rat heart organic fraction at 0.7 to 1.4 MBq, iv at 120 mins by Folch-type extraction method; format: ADME, organism-based; conditions: in vivo, 2 h; outline: as §1
[14] = tested on: Muscle tissue; test: Biodistribution in overnight fasted Sprague-Dawley rat muscle pellet fraction at 0.7 to 1.4 MBq, iv preincubated with POCA for 2 hrs before compound administration measured at 120 mins post treatment by Folch-type extraction method; format: ADME, organism-based; conditions: in vivo; outline: as §1
[15] = tested on: Heart; test: Biodistribution in overnight fasted Sprague-Dawley rat heart pellet fraction at 0.7 to 1.4 MBq, iv preincubated with POCA for 2 hrs before compound administration measured at 120 mins post treatment by Folch-type extraction method; format: ADME, organism-based; conditions: in vivo; outline: as §1
[16] = tested on: Liver; test: Drug uptake in overnight fasted Sprague-Dawley rat liver at 0.7 to 1.4 MBq, iv at 30 mins; format: ADME, organism-based; conditions: in vivo, 0.5 h; outline: as §2
[17] = tested on: Blood; test: Drug uptake in overnight fasted Sprague-Dawley rat blood at 0.7 to 1.4 MBq, iv at 120 mins; format: ADME, organism-based; conditions: in vivo, 2 h; outline: as §3
[18] = tested on: Muscle tissue; test: Biodistribution in overnight fasted Sprague-Dawley rat muscle organic fraction at 0.7 to 1.4 MBq, iv at 30 mins by Folch-type extraction method; format: ADME, organism-based; conditions: in vivo, 0.5 h; outline: as §1
[19] = tested on: Heart; test: Biodistribution in overnight fasted Sprague-Dawley rat heart organic fraction at 0.7 to 1.4 MBq, iv preincubated with POCA for 2 hrs before compound administration measured at 120 mins post treatment by Folch-type extraction method; format: ADME, organism-based; conditions: in vivo; outline: as §1
[20] = tested on: Brain; test: Drug uptake in overnight fasted Sprague-Dawley rat brain at 0.7 to 1.4 MBq, iv at 120 mins; format: ADME, organism-based; conditions: in vivo, 2 h; outline: as §3
[21] = tested on: Heart; test: Biodistribution in overnight fasted Sprague-Dawley rat heart aqueous fraction at 0.7 to 1.4 MBq, iv at 30 mins by Folch-type extraction method; format: ADME, organism-based; conditions: in vivo, 0.5 h; outline: as §1
[22] = tested on: Kidney; test: Drug uptake in overnight fasted Sprague-Dawley rat kidney at 0.7 to 1.4 MBq, iv preincubated with POCA for 2 hrs before compound administration measured at 120 mins post treatment; format: ADME, organism-based; conditions: in vivo; outline: as §2
[23] = tested on: Muscle tissue; test: Biodistribution in overnight fasted Sprague-Dawley rat muscle pellet fraction at 0.7 to 1.4 MBq, iv preincubated with POCA for 2 hrs before compound administration measured at 30 mins post treatment by Folch-type extraction method; format: ADME, organism-based; conditions: in vivo, 0.5 h; outline: as §1
[24] = tested on: Heart; test: Drug uptake in overnight fasted Sprague-Dawley rat heart at 0.7 to 1.4 MBq, iv at 30 mins; format: ADME, organism-based; conditions: in vivo, 0.5 h; outline: as §2
[25] = tested on: Lung; test: Drug uptake in overnight fasted Sprague-Dawley rat lung at 0.7 to 1.4 MBq, iv at 30 mins; format: ADME, organism-based; conditions: in vivo, 0.5 h; outline: as §2
[26] = tested on: Liver; test: Biodistribution in overnight fasted Sprague-Dawley rat liver aqueous fraction at 0.7 to 1.4 MBq, iv at 120 mins by Folch-type extraction method; format: ADME, organism-based; conditions: in vivo, 2 h; outline: as §1
[27] = tested on: Muscle tissue; test: Drug uptake in overnight fasted Sprague-Dawley rat muscle at 0.7 to 1.4 MBq, iv preincubated with POCA for 2 hrs before compound administration measured at 120 mins post treatment; format: ADME, organism-based; conditions: in vivo; outline: as §2
[28] = tested on: Blood; test: Drug uptake in overnight fasted Sprague-Dawley rat blood at 0.7 to 1.4 MBq, iv preincubated with POCA for 2 hrs before compound administration measured at 120 mins post treatment; format: ADME, organism-based; conditions: in vivo; outline: as §3
[29] = tested on: Blood; test: Drug uptake in overnight fasted Sprague-Dawley rat blood at 0.7 to 1.4 MBq, iv at 30 mins; format: ADME, organism-based; conditions: in vivo, 0.5 h; outline: as §3
[30] = tested on: Muscle tissue; test: Biodistribution in overnight fasted Sprague-Dawley rat muscle aqueous fraction at 0.7 to 1.4 MBq, iv at 30 mins by Folch-type extraction method; format: ADME, organism-based; conditions: in vivo, 0.5 h; outline: as §1
[31] = tested on: Muscle tissue; test: Drug uptake in overnight fasted Sprague-Dawley rat muscle at 0.7 to 1.4 MBq, iv preincubated with POCA for 2 hrs before compound administration measured at 30 mins post treatment; format: ADME, organism-based; conditions: in vivo, 0.5 h; outline: as §2

Drug uptake [1] [%] | Drug uptake [2] [%] | Drug uptake [3] [%] | Drug uptake [4] [%] | Drug uptake [5] [%IDKg/g] | Drug uptake [6] [%IDKg/g] | Drug uptake [7] [%] | Drug uptake [8] [%IDKg/g] | Drug uptake [9] [%] | Drug uptake [10] [%IDKg/g] | Drug uptake [11] [%] | Drug uptake [12] [%] | Drug uptake [13] [%] | Drug uptake [14] [%] | Drug uptake [15] [%] | Drug uptake [16] [%IDKg/g] | Drug uptake [17] [%IDKg/g] | Drug uptake [18] [%] | Drug uptake [19] [%] | Drug uptake [20] [%IDKg/g] | Compound | further results
32.16 | 44.72 | 63.99 | 9.3 | 0.3441 | 0.1629 | 43.43 | 0.2467 | 4.03 | 0.2288 | 45.61 | 59.27 | 28.56 | 31.41 | 22.48 | 1.126 | 0.0241 | 44.55 | 74.2 | 0.022 | O=C(O)CCCCSCCCCCCCCCCCC[18F] | Drug uptake [21]: 4.02%; Drug uptake [22]: 0.1554 %IDKg/g; Drug uptake [23]: 48.85%; Drug uptake [24]: 0.4413 %IDKg/g; Drug uptake [25]: 0.0621 %IDKg/g; Drug uptake [26]: 10.15%; Drug uptake [27]: 0.0599 %IDKg/g; Drug uptake [28]: 0.0271 %IDKg/g; Drug uptake [29]: 0.029 %IDKg/g; Drug uptake [30]: 16.49%; Drug uptake [31]: 0.0639 %IDKg/g
24.67 | 32.97 | 67.58 | 9.12 | 0.235 | 0.0726 | 47.15 | 0.2934 | 2.39 | 0.1025 | 51.66 | 58.25 | 26.14 | 32.62 | 21.68 | 0.6292 | 0.0098 | 38.77 | 74.91 | 0.0143 | O=C(O)CCSCCCCCCCCCCCCCC[18F] | Drug uptake [21]: 3.97%; Drug uptake [22]: 0.0947 %IDKg/g; Drug uptake [23]: 27.04%; Drug uptake [24]: 0.314 %IDKg/g; Drug uptake [25]: 0.0755 %IDKg/g; Drug uptake [26]: 8.18%; Drug uptake [27]: 0.0197 %IDKg/g; Drug uptake [28]: 0.0125 %IDKg/g; Drug uptake [29]: 0.0392 %IDKg/g; Drug uptake [30]: 28.99%; Drug uptake [31]: 0.0443 %IDKg/g
32.81 | 38.21 | 51.9 | 19.16 | 0.2477 | 0.1014 | 42.23 | 0.3143 | 4.17 | 0.1042 | 48.25 | 48.14 | 18.88 | 32.69 | 24.47 | 0.899 | 0.0105 | 33.56 | 67.98 | 0.0154 | O=C(O)CCSCCCCCCCCCCCC[18F] | Drug uptake [21]: 2.63%; Drug uptake [22]: 0.1637 %IDKg/g; Drug uptake [23]: 32.63%; Drug uptake [24]: 0.589 %IDKg/g; Drug uptake [25]: 0.099 %IDKg/g; Drug uptake [26]: 5.32%; Drug uptake [27]: 0.0298 %IDKg/g; Drug uptake [28]: 0.0392 %IDKg/g; Drug uptake [29]: 0.07 %IDKg/g; Drug uptake [30]: 23.24%; Drug uptake [31]: 0.0333 %IDKg/g
23.8 | 71.69 | 62.03 | 11.37 | 0.1932 | 0.1244 | 43.19 | 0.461 | 1.86 | 0.076 | 19.87 | 53.25 | 9.34 | 35.36 | 29.14 | 1.1847 | 0.0185 | 21.75 | 66.66 | 0.0215 | O=C(O)CCSCCCC/C=C\CCCCCCCC[18F] | Drug uptake [21]: 2.86%; Drug uptake [22]: 0.0611 %IDKg/g; Drug uptake [23]: 32.74%; Drug uptake [24]: 0.7028 %IDKg/g; Drug uptake [25]: 0.0496 %IDKg/g; Drug uptake [26]: 5.68%; Drug uptake [27]: 0.0216 %IDKg/g; Drug uptake [28]: 0.0141 %IDKg/g; Drug uptake [29]: 0.0441 %IDKg/g; Drug uptake [30]: 18.79%; Drug uptake [31]: 0.0297 %IDKg/g
